The source made the active and inactive calls. The rule behind the calls is not given here.
Species on record: Oryctolagus cuniculus
Experiment: Inhibition of chymotrypsin like activity of rabbit 20S proteasome using Suc-LLVY-AMC as substrate at 100 uM after 45 mins relative to control
Outline: (§1)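 Rabbit 20S proteasome (0.3 nM final) incubated with Suc-LLVY-AMC ([…] final) at 37 °C for 45 min in pH 7.5 buffer of 20 mM Tris, 1 mM DTT, 10% glycerol. Chymotrypsin-like activity was followed as substrate hydrolysis (AMC release), with and without test compound. Inhibition was taken relative to the no-compound control.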

Row | inhibition [%] | fold change (FC) | SMILES
1 | 30 | – | COC(=O)[C@H](Cc1ccccc1)NC(=O)CC(NNC(=O)[C@H](CC(N)=O)NC(=O)OC(C)(C)C)C(F)(F)F (some centres undefined)
2 | 35 | – | COc1cc(CNC(=O)CC(NNC(=O)[C@H](CCCCNC(=O)OCc2ccccc2)NC(=O)OC(C)(C)C)C(F)(F)F)cc(OC)c1OC (some centres undefined)
3 | – | 3.6 | COc1ccc(C[C@H](NC(=O)OCC2c3ccccc3-c3ccccc32)C(=O)NNC(=O)CC(NNC(=O)OCc2ccccc2)C(F)(F)F)cc1OC (some centres undefined)
4 | 30 | – | COC(=O)[C@H](Cc1ccccc1)NC(=O)CC(NNC(=O)[C@H](CCCCNC(=O)OCc1ccccc1)NC(=O)Cc1cc(OC)ccc1OC)C(F)(F)F (some centres undefined)

Species on record: Oryctolagus cuniculus
Experiment: (§2) Inhibition of chymotrypsin like activity of rabbit 20S proteasome using Suc-LLVY-AMC as substrate after 45 mins
Outline: as §1

Row | inhibition | SMILES
5 | inactive | COc1ccc(C[C@H](NC(=O)Cc2cccc(Oc3ccccc3)c2)C(=O)NNC(=O)CC(NNC(=O)OCc2ccccc2)C(F)(F)F)cc1OC (some centres undefined)
6 | inactive | COC(=O)[C@H](Cc1ccccc1)NC(=O)CC(NNC(=O)Cc1cc(OC)ccc1OC)C(F)(F)F (some centres undefined)
7 | inactive | COC(=O)[C@H](Cc1ccccc1)NC(=O)CC(NNC(=O)[C@H](CC(N)=O)NC(=O)Cc1cc(OC)ccc1OC)C(F)(F)F (some centres undefined)
8 | inactive | COc1ccc(C[C@H](NC(=O)Cc2cccc(Oc3ccccc3)c2)C(=O)NNC(=O)CC(NNC(=O)OC(C)(C)C)C(F)(F)F)cc1OC (some centres undefined)
9 | inactive | COc1ccc(C[C@H](N)C(=O)NNC(=O)CC(NNC(=O)OCc2ccccc2)C(F)(F)F)cc1OC (some centres undefined)
10 | inactive | COc1ccc(C[C@H](NC(=O)OCC2c3ccccc3-c3ccccc32)C(=O)NNC(=O)CC(NNC(=O)OC(C)(C)C)C(F)(F)F)cc1OC (some centres undefined)
11 | inactive | COc1ccc(OC)c(CC(=O)N[C@@H](CCCCNC(=O)OCc2ccccc2)C(=O)NNC(CC(=O)NCc2cc(OC)c(OC)c(OC)c2)C(F)(F)F)c1 (some centres undefined)
12 | inactive | COc1cc(CNC(=O)CC(NNC(=O)[C@H](CC(N)=O)NC(=O)OC(C)(C)C)C(F)(F)F)cc(OC)c1OC (some centres undefined)

Test system: not listed separately
Experiment: as §2
Design: species or system Oryctolagus cuniculus
Outline: as §1

Row | IC50 [µM] | SMILES
13 | 11.8 | COC(=O)[C@H](Cc1ccccc1)NC(=O)CNNC(=O)C(CCCCNC(=O)OCc1ccccc1)NC(=O)OC(C)(C)C (some centres undefined)
14 | 3.6 | COC(=O)[C@H](Cc1ccccc1)NC(=O)CCNNC(=O)[C@H](CCCCNC(=O)OCc1ccccc1)NC(=O)Cc1cc(OC)ccc1OC
15 | 97 | COc1ccc(OC)c(CC(=O)N[C@@H](CCCCN)C(=O)NNC(CC(=O)NCc2cc(OC)c(OC)c(OC)c2)C(F)(F)F)c1 (some centres undefined)
16 | 1.4 | COC(=O)C(Cc1ccccc1)NC(=O)CCNNC(=O)C(CCCCN)NC(=O)Cc1cccc(Oc2ccccc2)c1 (centres undefined)
17 | 7.1 | COC(=O)[C@H](Cc1ccccc1)NC(=O)CNNC(=O)C(CCCCNC(=O)OCc1ccccc1)NC(=O)Cc1cc(OC)ccc1OC (some centres undefined)
18 | 11.8 | COc1ccc(OC)c(CC(=O)NC(CCCCN)C(=O)NNCCC(=O)NCc2cc(OC)c(OC)c(OC)c2)c1 (centres undefined)
19 | 2.8 | COC(=O)C(Cc1ccccc1)NC(=O)CCNNC(=O)C(CCCCNC(=O)OCc1ccccc1)NC(=O)Cc1cccc(Oc2ccccc2)c1 (centres undefined)
20 | 1.1 | COC(=O)[C@H](Cc1ccccc1)NC(=O)CNNC(=O)C(CCCCNC(=O)OCc1ccccc1)NC(=O)Cc1cccc(Oc2ccccc2)c1 (some centres undefined)
21 | 0.7 | COC(=O)[C@H](Cc1ccccc1)NC(=O)CNNC(=O)C(CCCCN)NC(=O)Cc1cccc(Oc2ccccc2)c1 (some centres undefined)
22 | 5.9 | COC(=O)[C@H](Cc1ccccc1)NC(=O)CC(NNC(=O)[C@H](CCCCN)NC(=O)Cc1cccc(Oc2ccccc2)c1)C(F)(F)F (single isomer, unassigned; diastereomer 2)
23 | 48.5 | COC(=O)C(Cc1ccccc1)NC(=O)CCNNC(=O)C(CCCCNC(=O)OCc1ccccc1)NC(=O)OC(C)(C)C (centres undefined)
24 | 18.2 | COC(=O)C(Cc1ccccc1)NC(=O)CCNNC(=O)C(N)CCCCNC(=O)OCc1ccccc1 (centres undefined)
25 | 3.3 | COc1cc(CNC(=O)CCNNC(=O)C(CCCCN)NC(=O)Cc2cccc(Oc3ccccc3)c2)cc(OC)c1OC (centres undefined)
26 | 4.7 | COc1cc(CNC(=O)CCNNC(=O)C(CCCCNC(=O)OC(C)(C)C)NC(=O)Cc2cccc(Oc3ccccc3)c2)cc(OC)c1OC (centres undefined)
27 | 31.4 | COc1ccc(OC)c(CC(=O)NC(CCCCNC(=O)OC(C)(C)C)C(=O)NNCCC(=O)NCc2cc(OC)c(OC)c(OC)c2)c1 (centres undefined)
28 | 8.8 | COC(=O)[C@H](Cc1ccccc1)NC(=O)CCNNC(=O)[C@H](CCCCN)NC(=O)Cc1cc(OC)ccc1OC
29 | 5.9 | COC(=O)[C@H](Cc1ccccc1)NC(=O)CC(NNC(=O)[C@H](CCCCN)NC(=O)Cc1cc(OC)ccc1OC)C(F)(F)F (some centres undefined)
30 | 1 | COC(=O)[C@H](Cc1ccccc1)NC(=O)CNNC(=O)C(CCCCN)NC(=O)Cc1cc(OC)ccc1OC (some centres undefined)
31 | 6.2 | COc1cc(CNC(=O)CC(NNC(=O)[C@H](CCCCN)NC(=O)Cc2cccc(Oc3ccccc3)c2)C(F)(F)F)cc(OC)c1OC (some centres undefined)
32 | 6 | COc1cc(CNC(=O)CCNNC(=O)[C@H](CCCCNC(=O)OC(C)(C)C)NC(=O)OCC2c3ccccc3-c3ccccc32)cc(OC)c1OC
33 | 10.1 | COc1cc(CNC(=O)CC(NNC(=O)[C@@H](N)CCCCNC(=O)OCc2ccccc2)C(F)(F)F)cc(OC)c1OC (some centres undefined)
34 | 8.4 | COC(=O)[C@H](Cc1ccccc1)NC(=O)CC(NNC(=O)[C@H](CCCCN)NC(=O)Cc1cccc(Oc2ccccc2)c1)C(F)(F)F (single isomer, unassigned; diastereomer 1)

From ChEMBL document CHEMBL3085668, “α- and β-hydrazino acid-based pseudopeptides inhibit the chymotrypsin-like activity of the eukaryotic 20S proteasome” (Eur J Med Chem, 2013)
